The values below come from ChEMBL document CHEMBL1938319, “Design, synthesis, and in vitro antiproliferative activity of novel Dasatinib derivatives” (Bioorg Med Chem Lett, 2012).

Assay [1] concerns K562. The experiment in a line: Growth inhibition of human K562 cells at 10 uM after 72 hrs by WST-8 reagent based MTT assay. The assay is classed as functional. The conditions noted are these: K562, 72 h, read-out: GI. The method, boiled down:
(§1)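 Single-concentration screen at 10 μM on K562 or U937 cells in RPMI1640 with 10% FBS, 5.0 × 10³ cells/well, settled 4 h, then 72 h exposure at 37 °C, 5% CO₂. WST-8/1-methoxyphenazinium reagent added for 1.5 h. A450 read with 650 nm correction. Growth given as % absorbance relative to vehicle control, averaged over three independent experiments.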

Assay [2] has as its system U-937. In words: Growth inhibition of human U937 cells at 10 uM after 72 hrs by WST-8 reagent based MTT assay. The assay is classed as functional. The following applies: U-937, 72 h, read-out: GI. The method, boiled down: as §1
Assay [3] has as its system U-937. The experiment in a line: Cytotoxicity against human U937 cells after 72 hrs by WST-8 reagent based MTT assay. It counts as functional, cell-based. The conditions noted are these: U-937, 72 h. The method, boiled down:
(§2)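 K562 or U937 cells in RPMI1640 with 10% FBS, 5.0 × 10³ cells/well, settled 4 h at 37 °C, 5% CO₂. Exposed to compound for 72 h. Medium removed, then WST-8 reagent (5 mM WST-8, 0.2 mM 1-methoxyphenazinium salt, 150 mM NaCl) added for 1.5 h at 37 °C. Absorbance read at 450 nm, corrected at 650 nm, as % of vehicle control. IC50 from concentration–response curve fitting. Three independent experiments averaged.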

Assay [4] has as its system K562. The experiment in a line: Cytotoxicity against human K562 cells after 72 hrs by WST-8 reagent based MTT assay. The assay is classed as functional, cell-based. The conditions noted are these: K562, 72 h. A digest of the protocol: as §2

Structures are written as SMILES.

On to `COc1cc2c(Nc3ccc4sc(C(=O)Nc5c(C)cccc5Cl)cc4c3)ncnc2cc1OCCCN1CCOCC1`, for which the inhibition of growth at 10 µM in the assay on K562 [1] came to 9.99%; in the assay with U-937 [2] it was 56.2%. For the same compound, the IC50 with U-937 [3] was 9.09 µM.

As for `COc1cc2c(Nc3ccc4sc(C(=O)Nc5c(C)cccc5Cl)cc4c3)ncnc2cc1OCCCN1CCCCC1`, the results for the inhibition of growth at 10 µM with K562 [1] and in the assay with U-937 [2] were 71.8% and 75.7%, respectively. In addition, the IC50 stood at 4.01 µM in the assay with K562 [4] and 4.34 µM in the assay with U-937 [3].

Take `CCN(CCO)CCCOc1cc2ncnc(Nc3ccc4sc(C(=O)Nc5c(C)cccc5Cl)cc4c3)c2cc1OC`: the figures for the inhibition of growth at 10 µM with K562 [1] and with U-937 [2] were 59.8% and 76.9%, respectively. The IC50 amounted to 8.97 µM in the assay on K562 [4] and 4.25 µM with U-937 [3].

`CCN(CC)CCCOc1cc2ncnc(Nc3ccc4sc(C(=O)Nc5c(C)cccc5Cl)cc4c3)c2cc1OC`: the inhibition of growth at 10 µM came out at 72.5% in the assay with K562 [1] and 78% in the assay on U-937 [2]. Further, the figures for the IC50 with K562 [4] and with U-937 [3] were 3.55 µM and 4.01 µM, respectively.

Regarding `COc1cc2c(Nc3ccc4sc(C(=O)Nc5c(C)cccc5Cl)cc4c3)ncnc2cc1OCCCN1CCN(C)CC1`, the inhibition of growth at 10 µM worked out at 51.2% in the assay with K562 [1] and 76% with U-937 [2]. In addition, the IC50 amounted to 9.88 µM with K562 [4] and 3.48 µM with U-937 [3].

Consider `COc1cc2c(Nc3ccc4sc(C(=O)Nc5c(C)cccc5Cl)cc4c3)ncnc2cc1OCCCN1CCCCC1C` (stereo not drawn), for which the inhibition of growth at 10 µM in the assay on K562 [1] stood at 84.2%; in the assay on U-937 [2], 80.2%. The IC50 amounted to 2.15 µM in the assay with K562 [4] and 3.45 µM in the assay with U-937 [3].

For the compound `Cc1nc(Nc2ccc3sc(C(=O)Nc4c(C)cccc4Cl)cc3c2)cc(N2CCOCC2)n1`, the inhibition of growth at 10 µM with K562 [1] came to 13.9%; with U-937 [2] it was 8.37%.

Turning to `Cc1nc(Nc2ccc3sc(C(=O)Nc4c(C)cccc4Cl)cc3c2)cc(N2CCCCC2)n1`, the inhibition of growth at 10 µM with K562 [1] turned out to be 8.78%; with U-937 [2], 20.6%. Also, the IC50 in the assay on U-937 [3] turned out to be 20 µM.

As for `Cc1nc(Nc2ccc3sc(C(=O)Nc4c(C)cccc4Cl)cc3c2)cc(N2CCN(C)CC2)n1`, the inhibition of growth at 10 µM with K562 [1] stood at 32.4%; in the assay with U-937 [2], 40.6%. Moreover, the results for the IC50 with K562 [4] and in the assay with U-937 [3] were 17 µM and 15 µM, respectively.

`CCN1CCN(c2cc(Nc3ccc4sc(C(=O)Nc5c(C)cccc5Cl)cc4c3)nc(C)n2)CC1`: the inhibition of growth at 10 µM turned out to be 33.9% in the assay with K562 [1] and 46.5% in the assay on U-937 [2]. The IC50 worked out at 16.9 µM with K562 [4] and 13.1 µM with U-937 [3].

As to `Cc1nc(Nc2ccc3sc(C(=O)Nc4c(C)cccc4Cl)cc3c2)cc(N2CCN(CCO)CC2)n1`, the inhibition of growth at 10 µM with K562 [1] turned out to be 27.8%; with U-937 [2] it was 37.1%. Moreover, the IC50 was determined as 21.9 µM in the assay with K562 [4] and 13.7 µM with U-937 [3].

For the compound `Cc1nc(Nc2ccc3sc(C(=O)Nc4c(C)cccc4Cl)cc3c2)cc(N2CCC(C)CC2)n1`, the inhibition of growth at 10 µM in the assay with K562 [1] was 20.5%; in the assay on U-937 [2], 24.6%. Besides, the IC50 was found to be 22.2 µM in the assay with K562 [4] and 20.6 µM in the assay with U-937 [3].

On to `Cc1nc(Nc2ncc(C(=O)Nc3c(C)cccc3Cl)s2)cc(N2CCN(CCO)CC2)n1` [DASATINIB], for which the inhibition of growth at 10 µM in the assay on K562 [1] was found to be 37.4%; in the assay with U-937 [2] it was 37.2%. Also, the IC50 came out at 12.8 µM in the assay on K562 [4] and 13.6 µM with U-937 [3].
